Source: ChEMBL document CHEMBL4364301 (Eur J Med Chem, 2019)

Columns and labels:
Type in all cases: functional
LNCaP = test: Antiproliferative activity against human LNCAP cells assessed as reduction in cell growth incubated for 96 hrs by propidium iodide based 2D monolayer assay
Outline: (§1)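 After 24 h recovery, compound in medium or medium alone (control wells) was added at 10 half-log concentrations from 0.0032 to 100 µM, in triplicate, with at most 0.3% DMSO. After 96 h, wells were PBS-washed, stained with 7 µg/ml PI and 0.1% Triton X-100, and fluorescence read at 530/620 nm. IC50 came from a 4-parameter fit, geometric mean.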

VCaP = test: Antiproliferative activity against human VCaP cells assessed as reduction in cell growth incubated for 96 hrs by propidium iodide based 2D monolayer assay
Outline: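 VCaP cells in RPMI 1640 with 10% FCS at 37 °C, 5% CO2, seeded 4,000–20,000 cells/well and left 24 h before dosing. Compounds from DMSO stocks were diluted in half-log steps in medium, 10 concentrations 0.0032–100 μM, triplicate wells, max 0.3% DMSO. After 96 h, cells were washed, stained with 7 μg/ml propidium iodide plus 0.1% Triton X-100 for 1–2 h at room temperature, and fluorescence read at ex 530/em 620 nm.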

DU-145 = test: Antiproliferative activity against human DU145 cells assessed as reduction in cell growth incubated for 96 hrs by propidium iodide based 2D monolayer assay; conditions: for IC50: DU-145, 96 h; outline: as §1
CWR22R = test: Antiproliferative activity against human 22Rv1 cells assessed as reduction in cell growth incubated for 96 hrs by propidium iodide based 2D monolayer assay; conditions: for IC50: 22Rv1, 96 h; outline: as §1

Structure (SMILES) | IC50 (LNCaP) [µM] | IC50 (VCaP) [µM] | IC50 (DU-145) [µM] | IC50 (CWR22R) [µM] | Activity (LNCaP) | Activity (VCaP) | Activity (DU-145) | Activity (CWR22R)
CC(O)(CSc1ccc(S(F)(F)(F)(F)F)cc1)C(=O)Nc1ccc(C#N)c(C(F)(F)F)c1 (racemic) | 16.9 | 30.2 | 27.9 | 18.1 |  |  |  | 
CC(O)(CSc1cc(C(F)(F)F)cc(C(F)(F)F)c1)C(=O)Nc1ccc(S(F)(F)(F)(F)F)cc1 (racemic) | 17.6 | 19.4 | 29.7 | 15.8 |  |  |  | 
CC(O)(CSc1cccc(OC(F)(F)F)c1)C(=O)Nc1ccc(S(F)(F)(F)(F)F)cc1 (racemic) | 12.8 | 13.8 | 23.8 | 14 |  |  |  | 
CC(O)(CS(=O)(=O)c1ccc(F)cc1)C(=O)Nc1ccc(C#N)c(C(F)(F)F)c1 (racemic) [BICALUTAMIDE] |  |  |  |  | Dose-dependent effect | Dose-dependent effect | Dose-dependent effect | Dose-dependent effect
CC(O)(COc1cccc(OC(F)(F)F)c1)C(=O)Nc1cccc(S(F)(F)(F)(F)F)c1 (racemic) | 15.2 | 28.6 | 30.1 | 18.8 |  |  |  | 
CC(O)(CSc1ccccc1C(F)(F)F)C(=O)Nc1ccc(S(F)(F)(F)(F)F)cc1 (racemic) | 12.3 | 21 | 15.8 | 13.2 |  |  |  | 
CC(O)(CS(=O)(=O)c1ccc(C(F)(F)F)cc1)C(=O)Nc1ccc(S(F)(F)(F)(F)F)cc1 (racemic) | 20.7 | 27.7 | 29.3 | 28.9 |  |  |  | 
CC(O)(COc1cccc(C(F)(F)C(F)(F)F)c1)C(=O)Nc1ccc(C(F)(F)F)cc1 (racemic) | 3.9 | 8.1 | 7.6 | 3.6 |  |  |  | 
CC(O)(COc1cccc(S(F)(F)(F)(F)F)c1)C(=O)Nc1ccc(S(F)(F)(F)(F)F)cc1 (racemic) | 12 | 11.4 | 29.6 | 17.6 |  |  |  | 
